C8 TRAIL sens: sensitizes caspase-8 expressing cells to TRAIL | NB7+C8 cells + TRAIL, ATPlite viability luminescence | inhibition (viability loss, TRAIL sensitization), % at 10 µM | 1% of 360,000 active | AID 624354;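 active = compounds causing at least 50% loss of cell viability in the single-dose screen, relative to plate controls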
FLuc act counter: affects firefly luciferase, flagging false hits in luciferase stimulation screens; 200,000 tested, under 10 active; AID 1027; ATPlite luciferase biochemical, luminescence, 10 min; 0 = ATP-free wells, 1 = DMSO control; activation factor at 10 µM;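 active = luciferase activation factor, scaled between plate controls, of at least 2 with compound at 10 µM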
Target sequence (P08659 whole entry, looked up): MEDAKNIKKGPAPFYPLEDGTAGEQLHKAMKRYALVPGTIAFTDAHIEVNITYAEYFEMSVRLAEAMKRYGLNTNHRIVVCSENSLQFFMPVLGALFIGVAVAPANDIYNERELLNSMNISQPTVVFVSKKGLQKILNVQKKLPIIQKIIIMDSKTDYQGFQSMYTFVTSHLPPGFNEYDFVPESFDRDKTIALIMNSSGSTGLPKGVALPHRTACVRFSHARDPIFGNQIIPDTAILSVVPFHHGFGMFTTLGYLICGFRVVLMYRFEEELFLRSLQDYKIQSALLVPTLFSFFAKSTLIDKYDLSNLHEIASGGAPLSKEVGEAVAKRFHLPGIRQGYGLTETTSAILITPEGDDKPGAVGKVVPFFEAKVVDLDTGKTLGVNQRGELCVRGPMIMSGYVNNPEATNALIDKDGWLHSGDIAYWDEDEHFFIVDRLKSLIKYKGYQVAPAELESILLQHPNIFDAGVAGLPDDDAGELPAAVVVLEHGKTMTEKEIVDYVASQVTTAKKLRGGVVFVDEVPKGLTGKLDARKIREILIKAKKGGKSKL
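test system = cell-free luciferase reagent | medium = PBS as buffer for the ATP substrate | dosing = test compounds dosed from 2 mM stocks in 100% DMSO | incubation = 10 min at ambient temperature | detection = luminescence measurement of luciferase light output | benchmarks = low control with PBS replacing ATP, high control enzyme plus ATP without compound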
FLuc inh counter: counter-screen for luciferase assay inhibitors: firefly luciferase inhibition; P08659; ATPLite firefly luciferase biochemical luminescence, 10 min; inhibition, % at 10 µM; 1.5% of 200,000 active; AID 1006;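 active = inhibition above about 50% when tested at 10 µM, limit read from the data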
PPC-1+TRAIL kill: kills PPC-1 cancer cells in the presence of TRAIL; PPC-1 cells + TRAIL, ATPLite viability luminescence; cell killing (% activity), % at 4 µM or 5 µM; 0.41% of 220,000 active;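 active = cell killing above 50% in the first pass at 4 µM, then a duplicate retest at 5 µM averaging 50% or more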
Large screens that a line does not name were inactive. Hits are enriched below; roughly 1.6% of the tested compounds scored in any of these assays.

O=C(Nc1nonc1NC(=O)c1cccs1)c1cccs1	none
CCOC(=O)N1CCC(N2Cc3cccc(C(=O)Nc4cc(F)ccc4F)c3C2=O)CC1	PPC-1+TRAIL kill 55.7
CC1=CN2C(=N)/C(=C/c3ccc(C)o3)C(=O)N=C2S1	C8 TRAIL sens 54, FLuc inh counter 80
CCN(CC)c1ccc(/C=N/n2c(C)nc3ccccc3c2=O)cc1	none (no result: FLuc act counter, FLuc inh counter, PPC-1+TRAIL kill)
CC(C)COCc1ccc(O)c2ncccc12	C8 TRAIL sens 52
Cc1cccc(OS(=O)(=O)NC(=O)OCC2CCCN3CCCCC23)c1 (centres undefined)	none (no result: PPC-1+TRAIL kill)
Clc1ccc(-c2cccs2)nn1	none
COc1ccc(-[n+]2c(C)cc(/C=C3\Sc4ccccc4N3C)cc2C)cc1	none
COC(=O)[C@@]1(C(C)C)N=C(c2cc(OC)c(OC)c(OC)c2)[C@]2(O1)C(=O)N(Cc1ccc(OC)cc1)c1ccc(Br)cc12	none (no result: FLuc act counter, FLuc inh counter, PPC-1+TRAIL kill)
COCC(=O)Nc1nnc(-c2ccc(C(C)(C)C)cc2)s1	FLuc inh counter 60.4
N#CC(c1ccc(O)cc1)N1CCN(C(C#N)c2ccc(O)cc2)CC1 (centres undefined)	none (no result: FLuc act counter, FLuc inh counter, PPC-1+TRAIL kill)
C[C@@H](NC(=O)c1[nH]cnc1C(=O)Nc1nccs1)c1ccccc1	none (no result: FLuc act counter, FLuc inh counter, PPC-1+TRAIL kill)
Cc1cccc(NC(=S)NC(=O)c2ccc(-c3ccccc3)cc2)n1	C8 TRAIL sens 59 (no result: FLuc act counter, FLuc inh counter, PPC-1+TRAIL kill)
CCn1cc(C(=O)NCC(OC)OC)c(=O)c2cc(S(=O)(=O)N3CCC(C)CC3)ccc21	C8 TRAIL sens 65 (no result: FLuc act counter, FLuc inh counter, PPC-1+TRAIL kill)
Cc1ccc(NC(=S)N(CCN2CCCCC2)Cc2ccco2)cc1Cl	none
CC(C)c1ccc(/C=C2\SC(=O)N(CC(=O)NC3C=CS(=O)(=O)C3)C2=O)cc1 (centres undefined)	C8 TRAIL sens 54 (no result: FLuc act counter, FLuc inh counter, PPC-1+TRAIL kill)
CC1Sc2ccc(S(=O)(=O)N3CCN(c4ccccc4)CC3)cc2NC1=O (centres undefined)	none (no result: FLuc act counter, FLuc inh counter, PPC-1+TRAIL kill)
CC(=O)Nc1cccc(NS(=O)(=O)c2cc3c4c(c2)CCN4C(=O)CC3)c1	none (no result: FLuc act counter, FLuc inh counter, PPC-1+TRAIL kill)
Cc1cccc(NC(=S)NC(=O)c2oc3ccccc3c2C)n1	C8 TRAIL sens 64 (no result: FLuc act counter, FLuc inh counter, PPC-1+TRAIL kill)
C(=N\Nc1ccccn1)/c1ccc(N2CCOCC2)cc1	FLuc inh counter 74
CCCn1nc(C(=O)Nc2cccc(S(=O)(=O)N(C)c3ccccc3)c2)c2ccccc2c1=O	none (no result: FLuc act counter, FLuc inh counter, PPC-1+TRAIL kill)
O=C1C=C(Nc2ccc(F)cc2)c2ccccc2C1=O	C8 TRAIL sens 58.3 (no result: FLuc act counter, FLuc inh counter, PPC-1+TRAIL kill)
Oc1cccc(-c2nnc(-c3cccc(O)c3)nn2)c1	C8 TRAIL sens 87.8 (no result: FLuc act counter, FLuc inh counter, PPC-1+TRAIL kill)
COc1cc(CN2CCCC(CO)(Cc3ccccc3C)C2)cc2c1OCO2 (centres undefined)	none
Nc1ccc2oc(-c3ccccn3)nc2c1	FLuc inh counter 57.5
Cc1ccc(C2=NN(CCC(=O)NCc3ccc4c(c3)OCO4)C(=O)CC2)cc1	none
O=C(NCC1CCCO1)c1cc(-c2ccc(Cl)cc2Cl)on1 (centres undefined)	FLuc inh counter 70.8
Cc1cc(N)n2nc(-c3ccccc3)cc2n1	C8 TRAIL sens 77.4, FLuc inh counter 90.6, PPC-1+TRAIL kill 68.3
Clc1ccc2oc(-c3ccccn3)nc2c1	FLuc inh counter 69.2
Cc1ccc(-c2cc3nc(-c4ccccc4)cc(N)n3n2)cc1	none
CCCCNC(=O)c1cn(C)c2ccc(S(=O)(=O)N3CC(C)CC(C)C3)cc2c1=O (centres undefined)	C8 TRAIL sens 56 (no result: FLuc act counter, FLuc inh counter, PPC-1+TRAIL kill)
COc1cccc2cc(-c3nc(-c4cccs4)cs3)c(=O)oc12	none
Cc1cccc(N2CCN(S(=O)(=O)c3ccc4c(c3)NC(=O)C(C)S4)CC2)c1C (centres undefined)	C8 TRAIL sens 54.0 (no result: FLuc act counter, FLuc inh counter, PPC-1+TRAIL kill)
O=c1[nH]c(N/N=C\c2ccc(F)cc2)nc2ccccc12	FLuc inh counter 64.2
Brc1ccc(-c2nc(-c3ccccn3)no2)o1	FLuc inh counter 73.9
CC1(C)Oc2cc3oc(-c4cc(O)cc(O)c4)cc3cc2CC1O (centres undefined)	C8 TRAIL sens 79.9 (no result: FLuc act counter, FLuc inh counter, PPC-1+TRAIL kill)
O=c1[nH]c(N/N=C/c2ccc(O)cc2)nc2ccccc12	FLuc inh counter 56.5
Cc1ccc(-n2c(CNc3ccc(F)cc3)nnc2SCC(=O)O)cc1	none
c1ccc(-c2csc(-n3cccn3)n2)cc1	none
N/C(=N\N=C\c1ccc(O)cc1)c1nonc1N	FLuc inh counter 50.8
CC(=O)Oc1cccc(/C=c2\sc3nc(-c4ccco4)nn3c2=O)c1	FLuc inh counter 89
N/C(Cc1ccc(Cl)cc1Cl)=N\OC(=O)c1ccccc1	none
CSCCC(NC(=O)c1ccc(Cl)c([N+](=O)[O-])c1)C(=O)N1CCN(C/C=C/c2ccccc2)CC1 (centres undefined)	C8 TRAIL sens 64.8 (no result: FLuc act counter, FLuc inh counter, PPC-1+TRAIL kill)
COc1cccc(NC(=O)CS(=O)(=O)Cc2nc(-c3ccc(C)cc3)oc2C)c1	none (no result: FLuc act counter, FLuc inh counter, PPC-1+TRAIL kill)
O=C(Nc1ccc(C(=O)O)cc1)/C(=C\C=C\c1ccccc1)NC(=O)c1ccccc1Br	C8 TRAIL sens 50.0 (no result: FLuc act counter, FLuc inh counter, PPC-1+TRAIL kill)
Clc1cccc(-c2nnc(-c3ccccc3)o2)c1	FLuc inh counter 72.6

Source: PubChem
